# Assay outcomes as filed in PubChem.
# Hits are enriched below; roughly 2.7% of the tested compounds scored in any of these assays.
# FGF22 binding: binders of human FGF22 protein, primary screen, FGF22 synaptogenesis inhibitor project, biophysical, thermal shift, single point. Fibroblast growth factor 22 (Homo sapiens), Q9HCT0. recombinant FGF22 thermal shift, SYPRO orange fluorescence; percent of sucrose octasulfate shift, DMSO zero. activity (Tm shift, normalised), % at 9.99 µM. hit rate 1.5% among 340,000. AID 651658, 2012;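 active means mean Tm shift, scaled 0 neutral to 100 positive control, at about 1.3% or above, every replicate too, limit read from the data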
# Target sequence (Q9HCT0 whole entry, looked up): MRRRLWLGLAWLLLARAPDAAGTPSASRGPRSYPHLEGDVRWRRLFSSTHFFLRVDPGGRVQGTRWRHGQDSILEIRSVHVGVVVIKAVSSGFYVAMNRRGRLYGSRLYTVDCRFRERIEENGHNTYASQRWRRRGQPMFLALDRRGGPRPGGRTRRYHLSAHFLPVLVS
# CFTR F508del cor: F508del CFTR correction, initial screen, CFBE line, single point. activity (quench increase), % at 7.58 µM. CFBE cells, YFP halide quenching; stimulated with forskolin plus potentiator P3; % fluorescence drop versus neutral controls. AID 720511, 2013. hit rate 0.36% among 350,000;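 active means mean added fluorescence quench of at least 8% versus neutral control, with both replicates also reaching 8%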;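 further: cells transiently co-express mutant CFTR-F508del with the halide-sensitive YFP; corrector assay measuring rescue of mutant channel to the surface after 24 h compound exposure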
# HIV Env fusion: inhibitors of HIV-1 Env-driven cell-cell fusion, primary screen, HeLa-JRFL effector, CEM21 target cells, luciferase | inhibition, % at 12.3 µM | hit rate 1.1% among 360,000 | AID 651610, 2012;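 active means mean replicate inhibition score of at least 50 and every replicate individually at or above 50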
# E-sel inducer: E-selectin induction in HUVECs, primary screen, imaging, HUVEC, immunofluorescence imaging, single point; normalized: neutral wells 0, TNF-alpha wells 100; hit rate 0.37% among 260,000; activation, % at 7.58 µM;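 active means mean E-selectin-positive cell signal at least 10% of the positive control, reached in at least 60% of replicates, without over 20% cell loss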
#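 material = human umbilical vein endothelial cells (HUVEC), E-selectin induction | quantity = 3,000 cells/well | medium = EGM-2 growth medium on 0.1% gelatin-coated wells | technique = immunofluorescence imaging | read-out basis = % PE-positive cells | control set = TNF-alpha positive control, DMSO neutral control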
# S100A4 inh HTS: inhibitors of S100A4-myosin IIA peptide binding, primary screen, biochemical, fluorescence polarization, TAMRA-MyoIIA peptide; Protein S100-A4 (Homo sapiens), P26447; inhibition, % at 10.7 µM; hit rate 0.14% among 360,000;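 active means mean inhibition of at least 70% across replicates, with every replicate also reaching that level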
# Target sequence (P26447 whole entry, looked up): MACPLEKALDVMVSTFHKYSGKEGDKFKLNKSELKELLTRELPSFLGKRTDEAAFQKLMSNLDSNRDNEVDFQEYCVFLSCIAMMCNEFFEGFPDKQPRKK
#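 incubation = readout 5 min after mixing, signal stable up to 60 min | system = S100A4 monomer protein | buffer or medium = HEPES pH 7.2 with CaCl2, KCl, NaCl, DTT, Triton | benchmarks = neutral control DMSO, positive control TFP | also added = fluorescent myosin IIA peptide, 5 nM | compound dosing = one concentration per compound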
# A number is an active result; - = inactive; ? = inconclusive; . = no result shown; + = active, no number; [ ] = dose if it differs, or a comment.
SMILES,FGF22 binding,CFTR F508del cor,HIV Env fusion,E-sel inducer,S100A4 inh HTS
CCCCN1CC(COCc2ccccc2)Oc2cccc(N3CCCC3)c2S1(=O)=O (stereo not given),43,-,-,-,-
Cc1noc(C)c1NC(=O)N(C)C[C@@H]1OCCCC[C@H](C)Oc2ccc(NC(=O)NC3CCCCC3)cc2C(=O)N([C@@H](C)CO)C[C@@H]1C,.,-,-,.,-
C[C@@H]1CCCCO[C@@H](CN(C)Cc2ccc(C(F)(F)F)cc2)[C@H](C)CN([C@@H](C)CO)C(=O)c2cc(NC(=O)Nc3ccc(C(F)(F)F)cc3)ccc2O1,-,-,59[16.7 µM],-,.
CC(C)C(=O)Nc1nnc(SCC(=O)Nc2ccc3c(c2)OCCO3)s1,1.4,-,-,?,-
CN(C)CCNC(=O)c1ccccc1,.,.,-,-,.
C[C@H]1CN([C@@H](C)CO)C(=O)c2cc(NC(=O)CCN3CCOCC3)ccc2O[C@H]1CN(C)Cc1ccc(Oc2ccccc2)cc1,-,-,.,-,-
CCN(C(=O)COC(=O)c1ccccc1Cc1ccccc1)C1CCS(=O)(=O)C1 (stereo not given),-,-,-,-,-
O=c1ccc2[n+]([O-])c3ccc(O)cc3oc-2c1,.,23,-,193,+
COc1ccccc1-c1cnc2c(c1)C(=O)N([C@@H](C)CO)C[C@@H](C)[C@H](CN(C)Cc1cccc(F)c1)O2,-,-,-,-,-
O=C(C[C@@H]1CC[C@H](NC(=O)Cc2cccnc2)[C@@H](CO)O1)Nc1ccccc1,.,-,.,-,-
CCCNC(=O)c1ccc2c(=O)c(O)c(-c3cccc(Br)c3)[nH]c2c1,-,8.4,-,-,-
C[C@H](CO)N1C[C@H](C)[C@@H](CN(C)Cc2ccccc2)Oc2ccc(NC(=O)C3CCCCC3)cc2C1=O,-,-,-,.,-
O=c1[nH]c(CN2CCOCC2)nc2ccccc12,43.1,-,-,-,-
CCOc1ccc2c(c1)sc(N)[n+]2Cc1cc(C)cc2cccnc12,.,?,-,-,.
C[C@H](CO)N1C[C@H](C)[C@H](CN(C)S(C)(=O)=O)Oc2ccc(NS(=O)(=O)c3cn(C)cn3)cc2C1=O,-,-,.,-,-
CS(=O)(=O)N(CC(=O)Nc1ccc(F)cc1F)C1CCCCC1,-,-,-,.,-
O=C(CC(=O)c1cccc([N+](=O)[O-])c1)Nc1ccccc1Cl,44,-,-,.,-
O=C(Nc1ccn(CCCNC2CCN(Cc3ccccc3)CC2)c(=O)n1)OCc1ccccc1,-,9.0,-,-,-
CCN(CC)CCCNc1nc(-c2ccccc2)nc2ccccc12,.,.,-,.,.
CC(C)c1ccc(S(=O)(=O)N2CCC(C(=O)NCc3ccco3)CC2)cc1,-,-,56,-,-
C[C@H](CO)N1C[C@H](C)[C@H](CN(C)S(=O)(=O)c2ccc(Cl)cc2)Oc2ccc(NC(=O)Nc3ccc4c(c3)OCO4)cc2C1=O,-,-,111[16.7 µM],-,-
C/C=C/c1ccc([C@H]2[C@H](CO)N(C(=O)C3CC3)C23CN(C(=O)NC(C)C)C3)cc1,-,-,.,-,-
COc1ccccc1N1CCN(/N=C/C=C\c2ccccc2[N+](=O)[O-])CC1,.,15,-,-,-
O=C(N/N=C/c1ccsc1)C1CC1,43.1,-,-,.,-
CCOC(=O)[C@@H]1[C@H]2COc3ccc(Br)cc3[C@@H]2N2C(=O)N(c3ccc(C(F)(F)F)cc3)C(=O)[C@@]12C,-,-,66.2,-,-
CCSc1nnc(CNC(=O)c2ccccc2F)n1-c1ccccc1OC,43.5,-,-,.,-
COc1ccccc1C/C(N)=N/OC(=O)COc1cccc(C)c1C,-,-,-,-,-
